According to ChEMBL document CHEMBL4138067, “Design, synthesis and cytotoxicity of bengamide analogues and their epimers” (Medchemcomm, 2017):

What was measured:
Assay type in all cases: functional
Lu1 = assay: Cytotoxicity in human Lu1 cells assessed as reduction in cell growth incubated for 72 hrs by neutral red staining based colorimetry; details: Lu1, 72 h
How it was run: (§1)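 Cells grown in D-MEM with 10% fetal calf serum, 2 mM L-glutamine, penicillin G, streptomycin and gentamicin, seeded at 3 × 10^3 cells per mL. Compound stocks in DMSO/H2O (1/9). Exposure 72 h at 37 °C in air/CO2 (95:5). Living cells stained with neutral red, optical density read at 540 nm. Run in triplicate. IC50 taken as concentration inhibiting growth to 50% of untreated control.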

HL-60 = assay: Cytotoxicity in human HL60 cells assessed as reduction in cell growth incubated for 72 hrs by neutral red staining based colorimetry; details: HL-60, 72 h; how it was run: as §1
HeLa = assay: Cytotoxicity in human HeLa cells assessed as reduction in cell growth incubated for 72 hrs by neutral red staining based colorimetry; how it was run: as §1
KB = assay: Cytotoxicity in human KB cells assessed as reduction in cell growth incubated for 72 hrs by neutral red staining based colorimetry; how it was run: as §1
HepG2 = assay: Cytotoxicity in human HepG2 cells assessed as reduction in cell growth incubated for 72 hrs by neutral red staining based colorimetry; details: HepG2, 72 h; how it was run: as §1
MCF7 = assay: Cytotoxicity in human MCF7 cells assessed as reduction in cell growth incubated for 72 hrs by neutral red staining based colorimetry; details: MCF7, 72 h; how it was run: as §1

Compound | IC50 (Lu1) | IC50 (HL-60) | IC50 (HeLa) | IC50 (KB) | IC50 (HepG2) | IC50 (MCF7)
CO[C@@H](C(=O)N[C@H]1CC[C@@H](O)CNC1=O)[C@H](O)[C@@H](O)[C@H](O)/C=C/C(C)(C)C | 23.4 µM | > 150 µM | > 150 µM | 62.6 µM | > 150 µM | 23.4 µM
CO[C@@H](C(=O)N[C@@H]1CCCCNC1=O)[C@H](O)[C@@H](O)[C@H](O)/C=C/C(C)(C)C | 0.5 µM | 5.3 µM | 2.1 µM | 1.1 µM | 1.1 µM | 0.2 µM
CO[C@@H](C(=O)N[C@@H]1CC[C@@H](O)CNC1=O)[C@H](O)[C@@H](O)[C@H](O)/C=C/C(C)(C)C | 17.2 µM | 12.1 µM | 15.4 µM | 5.1 µM | 21.3 µM | 165 µM
CO[C@@H](C(=O)N[C@H]1CCCCNC1=O)[C@H](O)[C@@H](O)[C@H](O)/C=C/C(C)(C)C | 4.3 µM | 83.3 µM | 60.7 µM | 21 µM | 21.1 µM | 1.3 µM
CO[C@@H](C(=O)N[C@@H]1CC[C@H](O)CNC1=O)[C@H](O)[C@@H](O)[C@H](O)/C=C/C(C)(C)C | 36.3 µM | > 150 µM | > 150 µM | 23.7 µM | 138 µM | 80.4 µM
CO[C@@H](C(=O)N[C@@H]1CCCCNC1=O)[C@@H]1OC(C)(C)O[C@H](/C=C/C(C)(C)C)[C@@H]1O | > 150 µM | > 150 µM | > 150 µM | > 150 µM | > 150 µM | > 150 µM
CO[C@@H](C(=O)N[C@H]1CC[C@H](O)CNC1=O)[C@H](O)[C@@H](O)[C@H](O)/C=C/C(C)(C)C | 10 µM | > 150 µM | > 150 µM | 19.8 µM | 103 µM | 144 µM
CO[C@@H](C(=O)N[C@H]1CCCCNC1=O)[C@@H]1OC(C)(C)O[C@H](/C=C/C(C)(C)C)[C@@H]1O | > 150 µM | > 150 µM | > 150 µM | > 150 µM | > 150 µM | > 150 µM
Cc1c2ccncc2c(C)c2c1[nH]c1ccccc12 [ELLIPTECINE] | 1.6 µM | 2 µM | 1.6 µM | 1.2 µM |  | 2.4 µM
